Source: ChEMBL document CHEMBL1142373 (J Med Chem, 2008)
Values after ≈ are worked out from the molar mass of the structure shown.

Assays:
[1] = tested on: Plasmodium falciparum; experiment: Antiplasmodial activity against chloroquine-sensitive Plasmodium falciparum 3D7 by [3H]hypoxanthine incorporation; assay type: functional, organism-based
[2] = tested on: Plasmodium falciparum; experiment: Antiplasmodial activity against chloroquine-resistant Plasmodium falciparum W2 by [3H]hypoxanthine incorporation; assay type: functional, organism-based
[3] = tested on: Plasmodium falciparum; experiment: Antiplasmodial activity against chloroquine-resistant Plasmodium falciparum K1 by [3H]hypoxanthine incorporation; assay type: functional, organism-based
[4] = Lipophilicity, Log D at pH 7.4; assay type: physicochemical; conditions: buffer
[5] = Lipophilicity, Log D at pH 7.2; assay type: physicochemical; conditions: buffer
[6] = Lipophilicity, Log D at pH 5.5; assay type: physicochemical; conditions: buffer
[7] = tested on: Candida albicans; experiment: Antifungal activity against Candida albicans; assay type: functional
[8] = tested on: Pichia kudriavzevii; experiment: Antifungal activity against Candida krusei ATCC 6258; assay type: functional
[9] = tested on: Candida parapsilosis; experiment: Antifungal activity against Candida parapsilosis ATCC 22019; assay type: functional; conditions: Lodderomyces parapsilosis
[10] = tested on: Cryptococcus neoformans; experiment: Antifungal activity against Cryptococcus neoformans; assay type: functional
[11] = tested on: Aspergillus flavus; experiment: Antifungal activity against Aspergillus flavus ATCC 204304; assay type: functional
[12] = tested on: Aspergillus fumigatus; experiment: Antifungal activity against Aspergillus fumigatus; assay type: functional
[13] = Cytotoxicity against mouse NSO cells after 48 hrs by MTT assay; assay type: cell-based; conditions: read-out: TC50
Summary of the method: (§1)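 NSO (3000 cells/well) and Daudi (300 cells/well) cells were grown in RPMI 1640 with 5% FCS. Compounds in DMSO were added 12 h after plating and left 48 h. MTT was then added (20 µL of 5 mg/mL stock, 2 h, 37 °C), followed by SDS/DMF lysis buffer overnight, with OD read at 570 nm. TC50 is reported; at least two experiments in triplicate.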

[14] = Cytotoxicity against human Daudi cells after 48 hrs by MTT assay; assay type: cell-based; conditions: read-out: TC50; summary of the method: as §1
[15] = Cytotoxicity against human lymphocytes after 48 hrs by MTT assay; assay type: cell-based, Lymphocyte; conditions: read-out: TC50
Summary of the method: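 Donor PBMC were separated on Ficoll-Hypaque and stimulated with 5 µg/mL PHA, then plated at 20000 cells/well. Compounds in DMSO were added 12 h later and left 48 h. Read-out was MTT formazan (2 h, 37 °C), extracted overnight in SDS/DMF buffer, with OD at 570 nm. TC50 is reported; at least two runs in triplicate.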

[16] = tested on: Plasmodium chabaudi; experiment: Antimalarial activity against Plasmodium chabaudi AS infected CD1 mice (Mus musculus) assessed as suppression of parasitaemia at 50mg/kg, perorally after 4 days; assay type: functional
Summary of the method: (§2)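 Female CD1 mice (20–25 g) got 0.2 mL i.v. of donor blood diluted to 1% parasitaemia (1 × 10^7 infected erythrocytes/mL). Oral dosing started 2–4 h post-inoculation as a 0.2 mL bolus once daily for 4 days, in 10% Tween-80/EtOH plus sterile PBS. On day 5, Giemsa-stained smears were read by microscopy. % suppression = [(C−T)/C]×100; five mice per group.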

[17] = tested on: Plasmodium falciparum; experiment: Antiplasmodial activity against chloroquine-sensitive Plasmodium falciparum D10 by parasite lactate dehydrogenase assay; conditions: D10, 72 h
[18] = tested on: Plasmodium berghei; experiment: Reduced parasitemia in Plasmodium berghei ANKA infected CD1 mice (Mus musculus) at 30 mg/kg dose after 4 days; set-up: scale not given: the % may be the effect or the level left
[19] = tested on: Plasmodium falciparum; experiment: Antiplasmodial activity against chloroquine-sensitive Plasmodium falciparum D10 by [3H]hypoxanthine incorporation; assay type: functional, organism-based
[20] = Cytotoxicity against human KB cells by MTT assay; assay type: cell-based; conditions: read-out: TC50 (the source's name)
[21] = tested on: Plasmodium chabaudi; experiment: Antimalarial activity against Plasmodium chabaudi AS infected CD1 mice (Mus musculus) assessed as suppression of parasitaemia at 10 mg/kg, perorally after 4 days; assay type: functional; conditions: route oral; summary of the method: as §2
[22] = tested on: Plasmodium berghei; experiment: Reduced parasitemia in Plasmodium berghei ANKA infected CD1 mice (Mus musculus) at 10 mg/kg peroral dose after 4 days; assay type: functional; set-up: scale not given: the % may be the effect or the level left; conditions: route oral; summary of the method: as §2
[23] = tested on: Aspergillus fumigatus; experiment: Antifungal activity against itraconazole resistant Aspergillus fumigatus; assay type: functional
[24] = tested on: Plasmodium berghei; experiment: Reduced parasitemia in Plasmodium berghei ANKA infected CD1 mice (Mus musculus) at 150 mg/kg peroral dose after 4 days; assay type: functional; set-up: scale not given: the % may be the effect or the level left; conditions: route oral; summary of the method: as §2

Row | SMILES | IC50 [1] [nM] | IC50 [2] [nM] | IC50 [3] [nM] | IC50 [17] [nM] | CC50 [20] [nM] | further results
1 | Clc1ccc(C(c2ccc(CN3CCCC3)cc2)(c2ccc(CN3CCCC3)cc2)n2ccnc2)cc1 | 26.1 | 39.2 | 11.7 | 48.4 | – | logD [4]: 1.56; logD [5]: 1.4; logD [6]: 0.67; MIC [7]: > 32 µg/mL; MIC [8]: > 32 µg/mL; MIC [9]: > 32 µg/mL; MIC [10]: > 32 µg/mL; MIC [11]: > 32 µg/mL; MIC [12]: > 32 µg/mL; CC50 at 48 h [13]: 47000 nM; CC50 at 48 h [14]: 58700 nM; CC50 at 48 h [15]: 68500 nM; Activity [16]: 94%
2 | Clc1ccc(C(c2ccccc2)(c2ccc(CN3CCCC3)cc2)n2ccnc2)cc1 (racemic) | – | – | – | – | – | logD [4]: 3.33; logD [5]: 3.13; logD [6]: 1.72; MIC [7]: 32 µg/mL (≈ 74.8 µM); MIC [8]: 16 µg/mL (≈ 37.4 µM); MIC [9]: 32 µg/mL (≈ 74.8 µM); MIC [10]: 32 µg/mL (≈ 74.8 µM); MIC [11]: > 32 µg/mL; MIC [12]: > 32 µg/mL; CC50 at 48 h [13]: 51500 nM; CC50 at 48 h [14]: 58500 nM; CC50 at 48 h [15]: 70300 nM; Activity [16]: 94.8%; Activity [18]: 37.6%
3 | CCN(CC)Cc1ccc(C(c2cccc(Cl)c2)n2cncn2)cc1 (racemic) | > 10000 | > 10000 | 3700 | – | – | IC50 [19]: > 10000 nM
4 | c1ccc2c(C(c3ccc(CN4CCCC4)cc3)n3ccnc3)ccnc2c1 (racemic) | 5030 | 1790 | 379 | 7480 | – | –
5 | Clc1cccc(C(c2ccc(CN3CCNCC3)cc2)n2ccnc2)c1 (racemic) | 411 | 327 | 354 | 516 | – | –
6 | Clc1cccc(C(c2ccncc2)(c2ccc(CN3CCCC3)cc2)n2ccnc2)c1 (racemic) | 587 | 415 | 510 | 1230 | – | –
7 | Clc1ccc2c(C(c3ccccc3)(c3ccc(CN4CCCC4)cc3)n3ccnc3)ccnc2c1 (racemic) | 148 | 10 | 60 | 168 | 51800 | –
8 | Clc1ccc(C(c2ccc(CN3CCCC3)cc2)(c2cccs2)n2ccnc2)cc1 (racemic) | 3570 | 6690 | 1780 | 1360 | – | –
9 | CCN(CC)Cc1ccc(C(c2cccc(Cl)c2)n2ccnc2)cc1 (racemic) | 1290 | 452 | 282 | 1890 | – | –
10 | Clc1cccc(C(c2ccc(CN3CCCC3)cc2)(c2cccs2)n2ccnc2)c1 (racemic) | 4270 | 1040 | 1270 | 7170 | – | –
11 | Clc1ccc(C(c2ccccc2)(c2ccc(CN3CCOCC3)cc2)n2ccnc2)cc1 (racemic) | 561 | – | – | 726 | – | CC50 at 48 h [13]: 16000 nM; CC50 at 48 h [14]: 15600 nM; CC50 at 48 h [15]: 13300 nM
12 | Fc1ccc(C(c2ccc(Cl)cc2)(c2ccc(CN3CCCC3)cc2)n2ccnc2)cc1 (racemic) | 82 | 1.5 | 380 | 118 | 8200 | –
13 | CCN(CC)Cc1ccc(C(c2ccccc2)(c2ccc(Cl)cc2)n2ccnc2)cc1 (racemic) | – | 41.4 | 0.48 | 415 | – | –
14 | Clc1cccc(C(c2ccnc3ccccc23)n2ccnc2)c1 (racemic) | > 10000 | > 10000 | 4290 | – | – | IC50 [19]: > 10000 nM
15 | Clc1cccc(C(c2ccc(CN3CCCC3)cc2)(c2ccoc2)n2ccnc2)c1 (racemic) | 101 | 167 | – | 238 | – | –
16 | Clc1ccc(C(c2ccccc2)(c2ccc(CN3CCNCC3)cc2)n2ccnc2)cc1 (racemic) | 55.4 | – | – | 84.1 | – | CC50 at 48 h [13]: 16200 nM; CC50 at 48 h [14]: 15800 nM; CC50 at 48 h [15]: 13700 nM
17 | Fc1ccc(C(c2ccc(CN3CCCC3)cc2)(c2ccnc3cc(Cl)ccc23)n2ccnc2)cc1 (racemic) | 66.9 | 2 | 67 | 85.8 | 33000 | MIC [7]: 8 µg/mL (≈ 16.1 µM); MIC [8]: > 32 µg/mL; MIC [9]: > 32 µg/mL; MIC [10]: > 32 µg/mL; MIC [11]: > 32 µg/mL; MIC [12]: > 32 µg/mL; Activity [16]: 99.4%
18 | Clc1ccc(C(c2ccccc2)(c2ccc(CN3CCCC3)cc2)n2cnc3ccccc32)cc1 (racemic) | 379 | 376 | 23 | 1030 | – | –
19 | Clc1ccc(C(c2ccccc2)(c2ccc(CN3CCCC3)cc2)N2CCNCC2)cc1 (racemic) | 3840 | 1560 | 3510 | – | 20900 | IC50 [19]: > 10000 nM
20 | Clc1cccc(C(c2ccc(CN3CCCC3)cc2)(c2nccs2)n2ccnc2)c1 (racemic) | 314 | 1850 | 66.7 | 484 | – | CC50 at 48 h [13]: 52900 nM; CC50 at 48 h [14]: 57500 nM; CC50 at 48 h [15]: 80500 nM; Activity [16]: 73.1%
21 | Clc1ccc(C(c2ccc(CN3CCCC3)cc2)(c2nccs2)n2ccnc2)cc1 (racemic) | 177 | 80 | 180 | 300 | 64200 | –
22 | Clc1cccc(C(c2ccc(CN3CCCC3)cc2)(c2ccccn2)n2ccnc2)c1 (racemic) | 349 | 157 | 155 | 619 | 27200 | –
23 | CC(C)(C)OC(=O)N1CCN(Cc2ccc(C(c3cccc(Cl)c3)n3ccnc3)cc2)CC1 (racemic) | 4110 | 1520 | 1070 | 5260 | – | –
24 | Clc1ccc2c(C(c3ccc(CN4CCCC4)cc3)n3ccnc3)ccnc2c1 (racemic) | 1810 | 1170 | 745 | 1630 | – | –
25 | CCN(CC)CCCC(C)Nc1ccnc2cc(Cl)ccc12 (centres undefined) [CHLOROQUINE] | – | – | – | – | 207000 | Activity [21]: 100%; Activity [22]: 89.1%
26 | Clc1ccccc1C(c1ccccc1)(c1ccccc1)n1ccnc1 [CLOTRIMAZOLE] | – | – | – | – | 88100 | MIC [7]: 0.03 µg/mL (≈ 0.087 µM); MIC [8]: 2 µg/mL (≈ 5.8 µM); MIC [9]: 2 µg/mL (≈ 5.8 µM); MIC [10]: 2 µg/mL (≈ 5.8 µM); MIC [11]: 4 µg/mL (≈ 11.6 µM); MIC [12]: 4 µg/mL (≈ 11.6 µM); MIC [23]: 4 µg/mL (≈ 11.6 µM); Activity [16]: 6%; Activity [24]: 28.3%
